# Published values collected from several papers.
# Each line is one published result; the experiments were not run side by side.
SMILES,target or system,assay,system,conditions,endpoint,result
CCOC(=O)c1cc(-c2cccc(NC(=O)Nc3ccc(Cl)c(Cl)c3)c2)on1,Escherichia coli,"microbial growth, broth dilution",ATCC25922,,MIC,> 64 µg/mL
Nc1nc(Cl)c2ncn([C@@H]3O[C@H](CO)[C@@H](O)[C@H]3O)c2n1,Severe acute respiratory syndrome coronavirus,"plaque formation, inhibitor",Vero C1008,,IC50,> 300 µM
COC(=O)c1cc(-c2cccc(NC(=S)Nc3ccc(OC)cc3)c2)on1,Escherichia coli,"microbial growth, broth dilution",ATCC25922,,MIC,> 64 µg/mL
Cc1ccc2nc(-c3ccccc3Cl)[nH]c2c1,Staphylococcus aureus,"microbial growth, broth dilution",ATCC43300 MRSA,drug-resistant strain,MIC,256 µg/mL
O=C(NCCc1c[nH]c2ccccc12)C(=O)c1cn(Cc2ccc(Cl)cc2)c2ccc(Br)cc12,C4-2,"cell growth or viability, MTT",,,IC50,> 100 µM
CCOC(=O)c1nnn(-c2cccc(NC(=O)Nc3ccc(Cl)c(Cl)c3)c2)c1C,Escherichia coli,"microbial growth, broth dilution",ATCC25922,,MIC,> 64 µg/mL
Cc1ccc2nc(-c3ccc(Cl)c(Cl)c3)n(Cc3ccccc3)c2c1,Staphylococcus aureus,"microbial growth, broth dilution",ATCC43300 MRSA,drug-resistant strain,MIC,32 µg/mL
Nc1ncnc2c([C@@H]3N[C@H](CO)[C@@H](O)[C@H]3O)c[nH]c12,Severe acute respiratory syndrome coronavirus,"viral replication, inhibitor",Vero 76,0.3 µM,inhibition,0.9%
CN(C)c1ccc(-c2nc3ccccc3[nH]2)cc1,Staphylococcus aureus,"microbial growth, broth dilution",ATCC43300 MRSA,drug-resistant strain,MIC,128 µg/mL
COC(=O)c1cc(-c2cccc(NC(=O)Nc3cccc(F)c3)c2)on1,Escherichia coli,"microbial growth, broth dilution",ATCC25922,,MIC,> 64 µg/mL
Cc1ccc2nc(-c3ccc([N+](=O)[O-])cc3)n(Cc3ccccc3Cl)c2c1,Staphylococcus aureus,"microbial growth, broth dilution",ATCC43300 MRSA,drug-resistant strain,MIC,64 µg/mL
COC(=O)c1cc(-c2cccc(NC(=S)Nc3ccc([N+](=O)[O-])cc3)c2)on1,Escherichia coli,"microbial growth, broth dilution",ATCC25922,,MIC,> 64 µg/mL
OCC(CCn1cnc2c(Cl)ncnc21)COCc1ccccc1 (stereo not drawn),Severe acute respiratory syndrome coronavirus,"plaque formation, inhibitor",Vero C1008,,IC50,> 300 µM
CCCCCCCCCOc1ccc2[nH]cc(CCN)c2c1,HN-6,cell growth or viability,,72 h,IC50,15.9 µM
Cc1ccc2nc(-c3ccc(F)cc3)[nH]c2c1,Staphylococcus aureus,"microbial growth, broth dilution",ATCC43300 MRSA,drug-resistant strain,MIC,128 µg/mL
OC[C@@H]1C[C@@H](O)[C@H](n2cnc3c(Cl)ncnc32)O1,Severe acute respiratory syndrome coronavirus,"plaque formation, inhibitor",Vero C1008,,IC50,> 300 µM
c1ccc2[nH]c(-c3ccc4c(c3)OCO4)nc2c1,Staphylococcus aureus,"microbial growth, broth dilution",ATCC43300 MRSA,drug-resistant strain,MIC,256 µg/mL
c1cc2c(ccc3c4c([nH]c32)CCCC4)cn1,MDA-MB-468,"cell growth or viability, MTT",,,IC50,7.9 µM
